# According to ChEMBL document CHEMBL3627695, “1-Benzyl-2-methyl-3-indolylmethylene barbituric acid derivatives: Anti-cancer agents that target nucleophosmin 1 (NPM1)” (Bioorg Med Chem, 2015):
# Calls of active or inactive are those of the source. The rule behind the calls is not given here.
# What was measured:
# OCI-AML-3 = experiment: (§1) Anticancer activity against human OCI-AML3 cells expressing mutant NPM1 assessed as apoptosis for 48 hrs by annexin-V and TO-PRO3 staining based flow cytometry; assay type: functional, cell-based
# Procedure, shortened: (§2)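 OCI-AML3 cells (NPM1c+) in logarithmic growth, passaged 2–3 times weekly. Cells were exposed to the indicated compound concentrations for 48 hr, then stained with annexin V and TO-PRO 3. Percent apoptotic cells was read by flow cytometry. AP50 is the concentration at which 50% of cells undergo apoptosis.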
# CCRF-CEM = experiment: Anticancer activity against human CCRF-CEM cells after 48 hrs by sulforhodamine B assay; assay type: functional
# Procedure, shortened: (§3)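 NCI-60 human tumour cell line panel. Compounds dissolved in DMSO/H2O and tested at five 10-fold dilutions (10⁻⁴ M to 10⁻⁸ M) for 48 hr. GI50 is the molar concentration giving 50% reduction in net cell growth relative to cell numbers on day 0.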
# HL-60(TB) = experiment: Anticancer activity against human HL-60(TB) cells after 48 hrs by sulforhodamine B assay; assay type: functional; details: HL-60, 48 h; procedure, shortened: as §3
# K562 = experiment: Anticancer activity against human K562 cells after 48 hrs by sulforhodamine B assay; assay type: functional; details: K562, 48 h; procedure, shortened: as §3
# [1] = Anticancer activity against human MOLT4 cells after 48 hrs by sulforhodamine B assay; assay type: functional; details: MOLT-4, 48 h; procedure, shortened: as §3
# [2] = Anticancer activity against human RPMI8226 cells after 48 hrs by sulforhodamine B assay; assay type: functional; details: RPMI-8226, 48 h; procedure, shortened: as §3
# SR = experiment: Anticancer activity against human SR cells after 48 hrs by sulforhodamine B assay; assay type: functional
# Procedure, shortened: (§4)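 NCI-60 panel protocol. Compounds were dissolved in DMSO/H2O and tested at five 10-fold concentrations (10⁻⁴ to 10⁻⁸ M) with 48 hr incubation. GI50 is the molar concentration giving a 50% reduction in net cell growth relative to cell numbers on day 0.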
# A549 = experiment: Anticancer activity against human A549/ATCC cells after 48 hrs by sulforhodamine B assay; assay type: functional; details: A549, 48 h; procedure, shortened: as §3
# HOP-62 = experiment: Anticancer activity against human HOP62 cells after 48 hrs by sulforhodamine B assay; assay type: functional; details: HOP-62, 48 h; procedure, shortened: as §3
# [3] = Anticancer activity against human HOP92 cells after 48 hrs by sulforhodamine B assay; assay type: functional; details: HOP-92, 48 h; procedure, shortened: as §3
# NCI-H226 = experiment: Anticancer activity against human NCI-H226 cells after 48 hrs by sulforhodamine B assay; assay type: functional; details: NCI-H226, 48 h; procedure, shortened: as §3
# NCI-H322M = experiment: Anticancer activity against human NCI-H322M cells after 48 hrs by sulforhodamine B assay; assay type: functional; procedure, shortened: as §3
# NCI-H460 = experiment: Anticancer activity against human NCI-H460 cells after 48 hrs by sulforhodamine B assay; assay type: functional; details: NCI-H460, 48 h; procedure, shortened: as §3
# NCI-H522 = experiment: Anticancer activity against human NCI-H522 cells after 48 hrs by sulforhodamine B assay; assay type: functional; details: NCI-H522, 48 h; procedure, shortened: as §3
# [4] = Anticancer activity against human COLO205 cells after 48 hrs by sulforhodamine B assay; assay type: functional; details: COLO 205, 48 h; procedure, shortened: as §3
# [5] = Anticancer activity against human HCC2998 cells after 48 hrs by sulforhodamine B assay; assay type: functional; details: HCC 2998, 48 h; procedure, shortened: as §3
# HCT-116 = experiment: Anticancer activity against human HCT116 cells after 48 hrs by sulforhodamine B assay; assay type: functional; details: HCT-116, 48 h; procedure, shortened: as §3
# HCT-15 = experiment: Anticancer activity against human HCT15 cells after 48 hrs by sulforhodamine B assay; assay type: functional; details: HCT-15, 48 h; procedure, shortened: as §3
# HT-29 = experiment: Anticancer activity against human HT-29 cells after 48 hrs by sulforhodamine B assay; assay type: functional; details: HT-29, 48 h; procedure, shortened: as §3
# KM12 = experiment: Anticancer activity against human KM12 cells after 48 hrs by sulforhodamine B assay; assay type: functional; details: KM12, 48 h; procedure, shortened: as §3
# SW-620 = experiment: Anticancer activity against human SW620 cells after 48 hrs by sulforhodamine B assay; assay type: functional; details: SW-620, 48 h; procedure, shortened: as §4
# SF-268 = experiment: Anticancer activity against human SF268 cells after 48 hrs by sulforhodamine B assay; assay type: functional; details: SF-268, 48 h; procedure, shortened: as §3
# [6] = Anticancer activity against human SF295 cells after 48 hrs by sulforhodamine B assay; assay type: functional; details: SF-295, 48 h; procedure, shortened: as §3
# [7] = Anticancer activity against human SF539 cells after 48 hrs by sulforhodamine B assay; assay type: functional; details: SF-539, 48 h; procedure, shortened: as §3
# SNB-19 = experiment: Anticancer activity against human SNB19 cells after 48 hrs by sulforhodamine B assay; assay type: functional; details: SNB-19, 48 h; procedure, shortened: as §3
# SNB-75 = experiment: Anticancer activity against human SNB75 cells after 48 hrs by sulforhodamine B assay; assay type: functional; details: SNB-75, 48 h; procedure, shortened: as §3
# U-251 = experiment: Anticancer activity against human U251 cells after 48 hrs by sulforhodamine B assay; assay type: functional; details: U-251, 48 h; procedure, shortened: as §4
# [8] = Anticancer activity against human LOXIMVI cells after 48 hrs by sulforhodamine B assay; assay type: functional; details: LOX IMVI; procedure, shortened: as §3
# Malme-3M = experiment: Anticancer activity against human MALME-3M cells after 48 hrs by sulforhodamine B assay; assay type: functional; procedure, shortened: as §3
# M14 = experiment: Anticancer activity against human M14 cells after 48 hrs by sulforhodamine B assay; assay type: functional; details: M14, 48 h; procedure, shortened: as §3
# MDA-MB-435 = experiment: Anticancer activity against human MDA-MB-435 cells after 48 hrs by sulforhodamine B assay; assay type: functional; details: MDA-MB-435, 48 h; procedure, shortened: as §3
# SK-MEL-2 = experiment: Anticancer activity against human SK-MEL-2 cells after 48 hrs by sulforhodamine B assay; assay type: functional; details: SK-MEL-2, 48 h; procedure, shortened: as §3
# SK-MEL-28 = experiment: Anticancer activity against human SK-MEL-28 cells after 48 hrs by sulforhodamine B assay; assay type: functional; details: SK-MEL-28, 48 h; procedure, shortened: as §3
# SK-MEL-5 = experiment: Anticancer activity against human SK-MEL-5 cells after 48 hrs by sulforhodamine B assay; assay type: functional; details: SK-MEL-5, 48 h; procedure, shortened: as §3
# UACC-257 = experiment: Anticancer activity against human UACC257 cells after 48 hrs by sulforhodamine B assay; assay type: functional; details: UACC-257, 48 h; procedure, shortened: as §4
# IGROV-1 = experiment: Anticancer activity against human IGROV1 cells after 48 hrs by sulforhodamine B assay; assay type: functional; details: IGROV-1, 48 h; procedure, shortened: as §3
# OVCAR-3 = experiment: Anticancer activity against human OVCAR3 cells after 48 hrs by sulforhodamine B assay; assay type: functional; details: OVCAR-3, 48 h; procedure, shortened: as §3
# OVCAR-4 = experiment: Anticancer activity against human OVCAR4 cells after 48 hrs by sulforhodamine B assay; assay type: functional; details: OVCAR-4, 48 h; procedure, shortened: as §3
# OVCAR-5 = experiment: Anticancer activity against human OVCAR5 cells after 48 hrs by sulforhodamine B assay; assay type: functional; details: OVCAR-5, 48 h; procedure, shortened: as §3
# OVCAR-8 = experiment: Anticancer activity against human OVCAR8 cells after 48 hrs by sulforhodamine B assay; assay type: functional; details: OVCAR-8, 48 h; procedure, shortened: as §3
# [9] = Anticancer activity against human NCI-ADR-RES cells after 48 hrs by sulforhodamine B assay; assay type: functional; procedure, shortened: as §3
# SK-OV-3 = experiment: Anticancer activity against human SKOV3 cells after 48 hrs by sulforhodamine B assay; assay type: functional; details: SK-OV-3, 48 h; procedure, shortened: as §3
# 786-0 = experiment: Anticancer activity against human 786-0 cells after 48 hrs by sulforhodamine B assay; assay type: functional; details: 786-0, 48 h; procedure, shortened: as §3
# A498 = experiment: Anticancer activity against human A498 cells after 48 hrs by sulforhodamine B assay; assay type: functional; details: A498, 48 h; procedure, shortened: as §3
# ACHN = experiment: Anticancer activity against human ACHN cells after 48 hrs by sulforhodamine B assay; assay type: functional; procedure, shortened: as §3
# CAKI-1 = experiment: Anticancer activity against human Caki1 cells after 48 hrs by sulforhodamine B assay; assay type: functional; details: CAKI-1, 48 h; procedure, shortened: as §3
# [10] = Anticancer activity against human RXF393 cells after 48 hrs by sulforhodamine B assay; assay type: functional; details: RXF 393, 48 h; procedure, shortened: as §3
# SN12C = experiment: Anticancer activity against human SN12C cells after 48 hrs by sulforhodamine B assay; assay type: functional; procedure, shortened: as §3
# TK-10 = experiment: Anticancer activity against human TK10 cells after 48 hrs by sulforhodamine B assay; assay type: functional; details: TK-10, 48 h; procedure, shortened: as §4
# UO-31 = experiment: Anticancer activity against human UO31 cells after 48 hrs by sulforhodamine B assay; assay type: functional; details: UO-31, 48 h; procedure, shortened: as §4
# DU-145 = experiment: Anticancer activity against human DU145 cells after 48 hrs by sulforhodamine B assay; assay type: functional; details: DU-145, 48 h; procedure, shortened: as §3
# MCF7 = experiment: Anticancer activity against human MCF7 cells after 48 hrs by sulforhodamine B assay; assay type: functional; details: MCF7, 48 h; procedure, shortened: as §3
# MDA-MB-231 = experiment: Anticancer activity against human MDA-MB-231 cells after 48 hrs by sulforhodamine B assay; assay type: functional; details: MDA-MB-231, 48 h; procedure, shortened: as §3
# [11] = Anticancer activity against human Hs 578T cells after 48 hrs by sulforhodamine B assay; assay type: functional; procedure, shortened: as §3
# BT-549 = experiment: Anticancer activity against human BT549 cells after 48 hrs by sulforhodamine B assay; assay type: functional; details: BT-549, 48 h; procedure, shortened: as §3
# T47D = experiment: Anticancer activity against human T47D cells after 48 hrs by sulforhodamine B assay; assay type: functional; procedure, shortened: as §4
# MDA-MB-468 = experiment: Anticancer activity against human MDA-MB-468 cells after 48 hrs by sulforhodamine B assay; assay type: functional; details: MDA-MB-468, 48 h; procedure, shortened: as §3
# [12] = as §1; assay type: functional, cell-based; details: OCI-AML-3, 48 h; procedure, shortened: as §2
smiles,measurement,setting,value
Cc1c(C=C2C(=O)NC(=O)NC2=O)c2ccccc2n1Cc1ccc(C#N)cc1,Activity,OCI-AML-3,inactive
Cc1c(C=C2C(=O)NC(=S)NC2=O)c2ccccc2n1Cc1ccc(C#N)cc1,GI50,CCRF-CEM,840 nM
same,GI50,HL-60(TB),1080 nM
same,GI50,K562,1770 nM
same,GI50,[1],1820 nM
same,GI50,[2],570 nM
same,GI50,SR,560 nM
same,GI50,A549,2480 nM
same,GI50,HOP-62,1960 nM
same,GI50,[3],1280 nM
same,GI50,NCI-H226,1790 nM
same,GI50,NCI-H322M,1930 nM
same,GI50,NCI-H460,2010 nM
same,GI50,NCI-H522,1750 nM
same,GI50,[4],1730 nM
same,GI50,[5],1790 nM
same,GI50,HCT-116,1290 nM
same,GI50,HCT-15,1740 nM
same,GI50,HT-29,1760 nM
same,GI50,KM12,1740 nM
same,GI50,SW-620,1360 nM
same,GI50,SF-268,1600 nM
same,GI50,[6],1880 nM
same,GI50,[7],1290 nM
same,GI50,SNB-19,1770 nM
same,GI50,SNB-75,2040 nM
same,GI50,U-251,1610 nM
same,GI50,[8],900 nM
same,GI50,Malme-3M,2500 nM
same,GI50,M14,1610 nM
same,GI50,MDA-MB-435,1490 nM
same,GI50,SK-MEL-2,2170 nM
same,GI50,SK-MEL-28,2080 nM
same,GI50,SK-MEL-5,1840 nM
same,GI50,UACC-257,1670 nM
same,GI50,IGROV-1,1610 nM
same,GI50,OVCAR-3,1580 nM
same,GI50,OVCAR-4,1590 nM
same,GI50,OVCAR-5,1840 nM
same,GI50,OVCAR-8,1320 nM
same,GI50,[9],3830 nM
same,GI50,SK-OV-3,2980 nM
same,GI50,786-0,1760 nM
same,GI50,A498,220 nM
same,GI50,ACHN,1700 nM
same,GI50,CAKI-1,2210 nM
same,GI50,[10],1530 nM
same,GI50,SN12C,1400 nM
same,GI50,TK-10,1370 nM
same,GI50,UO-31,1460 nM
same,GI50,DU-145,1710 nM
same,GI50,MCF7,1280 nM
same,GI50,MDA-MB-231,1640 nM
same,GI50,[11],1220 nM
same,GI50,BT-549,1870 nM
same,GI50,T47D,2540 nM
same,GI50,MDA-MB-468,380 nM
same,AC50,[12],2720 nM
